Results from ChEMBL document CHEMBL2390879, “Inhibition of monoamine oxidase by phthalide analogues” (Bioorg Med Chem Lett, 2013).

Experiments:
[1] = target: T1, Amine oxidase [flavin-containing] A (Homo sapiens, UniProt P21397); assay: Inhibition of human recombinant monoamine oxidase-A assessed as kynuramine conversion to […] after 20 mins by fluorescence spectrophotometric analysis
T1 sequence (P21397 whole entry): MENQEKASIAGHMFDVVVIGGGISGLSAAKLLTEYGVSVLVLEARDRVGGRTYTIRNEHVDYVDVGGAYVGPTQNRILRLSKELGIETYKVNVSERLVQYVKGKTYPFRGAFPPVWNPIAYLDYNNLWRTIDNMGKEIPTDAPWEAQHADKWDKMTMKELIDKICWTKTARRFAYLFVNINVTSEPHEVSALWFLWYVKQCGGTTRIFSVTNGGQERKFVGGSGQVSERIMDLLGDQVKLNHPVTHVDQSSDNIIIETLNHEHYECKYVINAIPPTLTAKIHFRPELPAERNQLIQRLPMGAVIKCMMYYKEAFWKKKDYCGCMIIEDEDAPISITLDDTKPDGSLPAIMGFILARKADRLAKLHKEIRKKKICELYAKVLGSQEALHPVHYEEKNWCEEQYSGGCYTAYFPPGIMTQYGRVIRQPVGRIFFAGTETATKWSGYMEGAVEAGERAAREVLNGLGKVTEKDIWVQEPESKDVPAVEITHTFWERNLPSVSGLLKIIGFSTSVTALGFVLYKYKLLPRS

[2] = target: T2, Amine oxidase [flavin-containing] B (Homo sapiens, UniProt P27338); assay: Inhibition of human recombinant monoamine oxidase-B assessed as kynuramine conversion to 6-hydroxyquinoline after 20 mins by fluorescence spectrophotometric analysis
T2 sequence (P27338 whole entry): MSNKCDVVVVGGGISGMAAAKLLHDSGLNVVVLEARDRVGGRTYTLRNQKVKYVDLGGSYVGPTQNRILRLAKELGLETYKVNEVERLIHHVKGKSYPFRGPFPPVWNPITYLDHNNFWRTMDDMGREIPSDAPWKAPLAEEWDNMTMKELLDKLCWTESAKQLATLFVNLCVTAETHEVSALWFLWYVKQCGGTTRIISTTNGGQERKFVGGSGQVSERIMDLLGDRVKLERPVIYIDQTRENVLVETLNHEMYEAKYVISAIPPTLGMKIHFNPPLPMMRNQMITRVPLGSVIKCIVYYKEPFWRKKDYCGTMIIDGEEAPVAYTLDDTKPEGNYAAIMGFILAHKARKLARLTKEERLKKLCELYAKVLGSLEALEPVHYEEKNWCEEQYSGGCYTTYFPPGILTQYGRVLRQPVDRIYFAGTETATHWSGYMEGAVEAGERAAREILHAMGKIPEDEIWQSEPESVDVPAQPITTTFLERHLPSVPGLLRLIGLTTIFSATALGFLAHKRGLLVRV

[3] = species: Homo sapiens; assay: Selectivity index, ratio of IC50 for human recombinant monoamine oxidase-A to IC50 for human recombinant monoamine oxidase-B
In short: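 Selectivity for MAO-B, given as IC50(MAO-A)/IC50(MAO-B). Both IC50s came from recombinant human enzymes, with kynuramine oxidation to fluorescent […] read at ex 310 / em 400 nm in alkaline medium.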

[4] = target: T2, Amine oxidase [flavin-containing] B; assay: Competitive inhibition of human recombinant monoamine oxidase-B using kynuramine as substrate by Lineweaver-Burk plot analysis
In short: (§1)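 Recombinant human MAO-A or MAO-B with kynuramine as substrate. Initial rates were recorded at 4 substrate concentrations, without inhibitor and with three inhibitor concentrations. Lineweaver–Burk (1/v vs 1/[S]) plots were built from these rates. Product […] was read by fluorescence in alkaline medium (ex 310 nm, em 400 nm).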

[5] = target: T2, Amine oxidase [flavin-containing] B; assay: Competitive inhibition of human recombinant monoamine oxidase-B using kynuramine as substrate by Morrison equation analysis
[6] = target: T2, Amine oxidase [flavin-containing] B; assay: (§2) Reversible inhibition of human recombinant monoamine oxidase-B using kynuramine as substrate assessed as residual enzyme activity treated at 100 times IC50 preincubated for 30 mins prior to substrate addition followed by 100 fold dilution measured after 20 mins by fluorescence spectrophotometric analysis relative to control
[7] = target: T2, Amine oxidase [flavin-containing] B; assay: Quasi-reversible inhibition of human recombinant monoamine oxidase-B using kynuramine as substrate treated at 10 to 100 times IC50 preincubated for 30 mins prior to substrate addition followed by 100 fold dilution measured after 20 mins by fluorescence spectrophotometric analysis
[8] = target: T2, Amine oxidase [flavin-containing] B; assay: as §2, with “at 10” for “at 100”
[9] = target: T2, Amine oxidase [flavin-containing] B; assay: Competitive inhibition of human recombinant monoamine oxidase-B using kynuramine as substrate by Cheng and Prusoff equation analysis
[10] = target: T1, Amine oxidase [flavin-containing] A; assay: as §2, with “Irreversible inhibition” for “Reversible inhibition”, “monoamine oxidase-A” for “monoamine oxidase-B”, “at 10” for “at 100”
[11] = target: T2, Amine oxidase [flavin-containing] B; assay: Ratio of phthalide IC50 to compound IC50 for human recombinant monoamine oxidase-B
[12] = target: T3, Amine oxidase [flavin-containing] B (Rattus norvegicus, UniProt P19643); assay: Inhibition of rat brain monoamine oxidase-B
T3 sequence (P19643 whole entry): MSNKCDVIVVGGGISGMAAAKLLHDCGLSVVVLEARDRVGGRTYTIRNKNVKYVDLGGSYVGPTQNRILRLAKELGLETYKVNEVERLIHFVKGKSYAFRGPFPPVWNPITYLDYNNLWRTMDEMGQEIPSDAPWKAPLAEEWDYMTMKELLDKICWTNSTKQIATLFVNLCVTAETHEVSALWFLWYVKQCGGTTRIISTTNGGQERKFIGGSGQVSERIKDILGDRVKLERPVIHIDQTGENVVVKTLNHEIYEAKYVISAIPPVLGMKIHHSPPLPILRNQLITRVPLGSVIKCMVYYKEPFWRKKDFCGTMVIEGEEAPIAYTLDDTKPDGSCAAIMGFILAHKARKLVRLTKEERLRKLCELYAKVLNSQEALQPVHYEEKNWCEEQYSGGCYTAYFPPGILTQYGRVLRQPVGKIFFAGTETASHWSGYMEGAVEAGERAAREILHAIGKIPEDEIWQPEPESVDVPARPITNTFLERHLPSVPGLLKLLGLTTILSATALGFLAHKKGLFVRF

[13] = target: T1, Amine oxidase [flavin-containing] A; assay: Competitive inhibition of human recombinant monoamine oxidase-A using kynuramine as substrate by Cheng and Prusoff equation analysis
[14] = target: T1, Amine oxidase [flavin-containing] A; assay: as §2, with “monoamine oxidase-A” for “monoamine oxidase-B”, “at 10” for “at 100”
[15] = target: T1, Amine oxidase [flavin-containing] A; assay: Competitive inhibition of human recombinant monoamine oxidase-A using kynuramine as substrate by Lineweaver-Burk plot analysis; in short: as §1
[16] = target: T1, Amine oxidase [flavin-containing] A; assay: as §2, with “oxidase-A” for “oxidase-B”
[17] = target: T2, Amine oxidase [flavin-containing] B; assay: Inhibition of human recombinant monoamine oxidase-B assessed as kynuramine conversion to […] at 100 uM after 20 mins by fluorescence spectrophotometric analysis

IC50 [1] [µM]	IC50 [2] [µM]	Ratio IC50 [3]	Structure (SMILES)	other results
0.227	0.0024	96	O=C1OCc2ccc(OCc3ccc(Br)cc3)cc21	–
0.304	0.0014	214	O=C1OCc2ccc(OCc3ccc(C(F)(F)F)cc3)cc21	Ki [4]: 0.0007 µM; Ki [5]: 0.00046 µM; Activity [6]: 14%; inhibition (INH) [7]: Active; Activity [8]: 68%; Ki [9]: 0.0006 µM
–	–	–	C#CCN(C)Cc1ccccc1 [PARGYLINE]	Activity [10]: 1%
1.06	0.009	118	Cc1ccc(COc2ccc3c(c2)C(=O)OC3)cc1	–
44.9	28.6	1.6	O=C1OCc2ccccc21	–
1.07	0.068	16	O=C1OCc2ccc(OCCc3ccc(F)cc3)cc21	–
0.542	0.0064	84	O=C1OCc2ccc(OCc3ccc(F)cc3)cc21	–
7.33	0.081	90	Cc1ccc(CCOc2ccc3c(c2)C(=O)OC3)cc1	–
0.323	0.0074	43	O=C1OCc2ccc(OCCOc3ccc(F)cc3)cc21	–
0.344	0.0018	189	O=C1OCc2ccc(OCc3ccc(I)cc3)cc21	–
1.19	0.024	50	O=C1OCc2ccc(OCc3ccccc3)cc21	Ratio IC50 [11]: 1000; IC50 [12]: 0.23 µM
0.629	0.0035	180	O=C1OCc2ccc(OCc3cccc(Br)c3)cc21	–
0.137	0.011	13	O=C1OCc2ccc(OCCOc3ccc(Cl)cc3)cc21	–
0.185	0.012	16	O=C1OCc2ccc(OCC3CCCCC3)cc21	–
0.498	0.048	10	O=C1OCc2ccc(OCCc3ccc(Cl)cc3)cc21	–
0.172	0.0028	61	O=C1OCc2ccc(OCc3ccc(Cl)cc3)cc21	–
1.91	0.018	106	O=C1OCc2ccc(OCCOc3ccccc3)cc21	–
0.096	0.0062	16	O=C1OCc2ccc(OCCCc3ccccc3)cc21	Ki [13]: 0.025 µM; Activity [14]: 86%; Ki [15]: 0.062 µM; Activity [16]: 45%
3.21	0.047	68	O=C1OCc2ccc(OCCc3ccccc3)cc21	–
0.24	0.012	20	O=C1OCc2ccc(OCCOc3ccc(Br)cc3)cc21	–
59.9	–	–	O=C1OCc2ccc(NCc3ccccc3)cc21	inhibition (INH) [17]: Not Active
